CTSL1 counter = cathepsin L1 inhibition, PFM18AAP counter-screen. recombinant F. hepatica cathepsin L1, Z-Leu-Arg-MCA fluorescence. inhibition, % at 5.96 µM. actives 0.49% (n = 300,000);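 active means inhibition above the mean of all tested compounds plus 3 SD, set per screening campaign, cut at about 17% in these data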;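 further: 0% = plate median of test compound wells and 100% = 1 µM Z-Phe-Ala-diazomethylketone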
CHOP inh = inhibitors of CHOP induction in ER stress response. inhibition, % at 10 µM. actives 3.8% (n = 220,000). CHO-K1 CHOP-promoter luciferase, tunicamycin-induced, 15-18 h;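 active means compounds that reduced the stress-induced luciferase reporter signal by more than about 70% of percent inhibition, limit read from the data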;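 further: 0% = tunicamycin plus vehicle and 100% = wells without tunicamycin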
UCH37 inh = human UCH37 deubiquitinating enzyme inhibition | Q9Y5K5 | purified proteasome/UCH37, Ub-AMC cleavage fluorescence | inhibition, % (concentration not given with the values) | actives 0.33% (n = 330,000) | AID 588478;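 active means mean inhibition over replicate wells above about 20%, limit read from the data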;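 further: 0% = compound-free wells with enzyme and 100% = wells lacking proteasome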
Target sequence (Q9Y5K5 whole entry, looked up): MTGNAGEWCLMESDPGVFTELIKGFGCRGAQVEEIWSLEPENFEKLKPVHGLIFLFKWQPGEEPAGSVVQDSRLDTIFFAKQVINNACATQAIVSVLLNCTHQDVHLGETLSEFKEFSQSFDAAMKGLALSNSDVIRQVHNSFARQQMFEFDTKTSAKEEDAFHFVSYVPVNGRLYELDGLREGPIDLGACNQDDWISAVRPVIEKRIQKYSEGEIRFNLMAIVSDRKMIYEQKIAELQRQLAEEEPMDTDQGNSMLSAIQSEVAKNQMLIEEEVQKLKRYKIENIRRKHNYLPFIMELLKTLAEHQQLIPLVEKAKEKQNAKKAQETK
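assay system = human UCH37 enzyme supplied as purified proteasome complex | amount = proteasome at 0.15 nM in the dispensed enzyme solution | schedule = 30 min compound-proteasome preincubation then 25 min substrate reaction, room temperature | measured by = fluorescence, ex 355 nm, em 460 nm | benchmarks = no-proteasome wells (full inhibition) and compound-free wells (no inhibition)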
UPR XBP1 act = activators of adaptive arm of unfolded protein response (XBP1). CHO-XBP1 luciferase reporter, IRE1-XBP1 UPR activation, luminescence; percent of tunicamycin response, DMSO as zero. activation, % at 20 µM. actives 0.33% (n = 330,000). AID 463104;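 active means versus positive control, 20 µM dose yields 30% or more activation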;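 further: 100% = tunicamycin at 10 µg/mL and 0% = DMSO only wells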
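Test system: CHO-XBP1 luciferase reporter cells | Buffer or medium: Serum-containing F12 medium, 10% FBS | Schedule: 6 h compound exposure at 37 °C, 5% CO2 | Detection: Steady-Glo luciferase glow luminescence, 10 min after reagent addition | Read-out basis: Activation, % of tunicamycin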
CHOP UPR activ = activators of apoptotic arm of unfolded protein response (CHOP); CHO-CHOP luciferase reporter, UPR activation, luminescence; percent of tunicamycin response over DMSO baseline; activation, % at 10 µM; actives 0.34% (n = 330,000); AID 449763;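 active means at 10 µM dose, activation of 40% or more, normalized to positive control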;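 further: 100% = tunicamycin at 10 µg/mL and 0% = DMSO alone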
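measured by = luciferase luminescence | assay system = CHO-CHOP cells, stable luciferase reporter of PERK-eIF2a-CHOP signalling | amount = 500 reporter cells seeded per well | timing = 6 h compound exposure at 37 °C after overnight seeding | controls = positive tunicamycin 10 µg/mL, negative DMSO alone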
UCH37 confirm = UCH37 Ub-AMC cleavage inhibition, confirmed; shares compounds with UCH37 inh; Proteasome-bound UCH37, Ub-AMC cleavage fluorescence; actives 27% (n = 480); AID 624100; inhibition, % at 20 µM;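 active means average inhibition over replicates above about 50%, so the earlier screening hit is confirmed, limit read from the data; inactive means the rest, counted as false positives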;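 further: based on cleavage rate fitted by regression over a 30 min kinetic read; 0% = proteasome plus Ub-AMC and 100% = Ub-AMC without proteasome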
Numbers without * were called inactive; . = no result given. This excerpt belongs to a sample that is enriched for hits.

SMILES	CTSL1 counter	CHOP inh	UCH37 inh	UPR XBP1 act	CHOP UPR activ	UCH37 confirm
CCc1ccc(-n2c(C)cc(C=NNC(=O)c3ccncc3)c2C)cc1	.	.	6.8	.	.	.
Cc1cc(C)c(S(=O)(=O)N=C2C=C(SCC(=O)O)C(=O)c3ccccc32)cc1C	.	.	48.9*	.	.	82.2*
O=C(NCCC1=CCCCC1)c1ccc(Br)o1	4.1	38.0	82.6*	2.7	5.2	90.5*
Cc1oc2c(c1C(=O)O)C(=O)c1ccccc1C2=O	2.5	-24.6	49.0*	1.9	2.5	45.9
COc1ccc(NC(=S)NN=Cc2cccn2Cc2ccccc2F)cc1	.	.	-0.5	.	.	.
COC(=O)NN=Cc1ccc([N+](=O)[O-])o1	.	.	12.0	.	.	.
CC(=NNC(=O)c1nnn(-c2nonc2N)c1CN1CCc2ccccc21)c1ccccc1O	.	.	2.4	.	.	.
O=C1/C(=N\S(=O)(=O)c2cccs2)C([n+]2ccccc2)=C([O-])c2ccccc21	25.5*	-26.3	50.6*	-2.5	-0.4	39.6

Bioassay records from PubChem.
